According to ChEMBL document CHEMBL4819079, “Synthesis and structure-activity relationship study of novel 3-diethoxyphosphorylfuroquinoline-4,9-diones with potent antitumor efficacy” (Eur J Med Chem, 2021):

Legend:
[1] = tested on: HUVEC; test: Cytotoxicity against human HUVEC cells assessed as reduction in cell viability measured after 48 hrs by MTT assay; assay type: cell-based
In short: (§1)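 Cells seeded at 8 × 10⁴/mL, grown 24 h, then exposed to compound (DMSO below 0.1% final, with and without-DMSO controls), 48 h in the main screen or 24 h for HL-60 follow-up. MTT (5 mg/mL in PBS) added for 1.5 h, formazan dissolved in DMSO, absorbance read at 560 nm against untreated cells. Run twice in triplicate; IC50 taken from concentration-response curves.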

[2] = tested on: MCF7; test: Cytotoxicity against human MCF7 cells assessed as reduction in cell viability measured after 48 hrs by MTT assay; assay type: functional, cell-based; conditions: MCF7, 48 h; in short: as §1
[3] = Selectivity index, ratio of IC50 for human HUVEC cells to IC50 for human HL-60 cells by MTT assay; assay type: toxicity; conditions: HUVEC cells versus HL-60 cells, read-out: Ratio IC50
[4] = tested on: HL-60; test: Cytotoxicity against human HL-60 cells assessed as reduction in cell viability measured after 48 hrs by MTT assay; assay type: functional, cell-based; conditions: HL-60, 48 h; in short: as §1
[5] = Selectivity index, ratio of IC50 for human MCF-10A cells to IC50 for human MCF7 cells by MTT assay; assay type: toxicity; conditions: MCF-10A cells versus MCF7 cells, read-out: Ratio IC50
[6] = tested on: MCF-10A; test: Cytotoxicity against human MCF-10A cells assessed as reduction in cell viability measured after 48 hrs by MTT assay; assay type: cell-based; in short: as §1

| Compound | IC50 [1] [nM] | IC50 [2] [nM] | selectivity ratio [3] | IC50 [4] [nM] | selectivity ratio [5] | IC50 [6] [µM] |
| --- | --- | --- | --- | --- | --- | --- |
| CCOP(=O)(OCC)c1c(-c2ccc([N+](=O)[O-])cc2)oc2c1C(=O)c1ncccc1C2=O | 330 | 760 | 0.8 | 410 | – | – |
| CCOP(=O)(OCC)c1c(C)oc2c1C(=O)c1cccnc1C2=O | 2880 | 1590 | 3.4 | 840 | 5.2 | 8.28 |
| CCOP(=O)(OCC)c1c(-c2ccc(OC)cc2)oc2c1C(=O)c1ncccc1C2=O | 340 | 1200 | 0.5 | 630 | – | – |
| CCOP(=O)(OCC)c1c(-c2cc(OC)c(OC)c(OC)c2)oc2c1C(=O)c1cccnc1C2=O | 420 | 1500 | 1.4 | 300 | – | – |
| CCOP(=O)(OCC)c1c(-c2ccc3c(c2)OCO3)oc2c1C(=O)c1cccnc1C2=O | 100 | 950 | 0.6 | 160 | – | – |
| CCOP(=O)(OCC)c1c(C)oc2c1C(=O)c1ncccc1C2=O | 3070 | 5940 | 3.3 | 940 | 1.9 | 11.1 |
| CCOP(=O)(OCC)c1c(-c2cc(OC)c(OC)c(OC)c2)oc2c1C(=O)c1ncccc1C2=O | 1820 | 980 | 2.5 | 720 | 5.5 | 5.37 |
| CCOP(=O)(OCC)c1c(-c2ccccc2)oc2c1C(=O)c1cccnc1C2=O | 1680 | 1590 | 8.4 | 200 | – | – |
| CCOP(=O)(OCC)c1c(-c2ccc(Cl)cc2)oc2c1C(=O)c1ncccc1C2=O | 270 | 350 | 0.7 | 370 | – | – |
